Experimental data from different studies.
Lines come from different studies, so protocols differ.

`Cn1cncc1[C@@](N)(c1ccc(Cl)cc1)c1ccc2c(c1)c(-c1cccc(Cl)c1)cc(=O)n2C` has an IC50 of 2270 nM (HN-6; cell growth or viability; 72 h).
With `c1ccc2c(NCCCCCCNc3c4ccccc4nc4ccccc34)c3ccccc3nc2c1` the IC50 was 96 nM (MDA-MB-468; cell growth or viability, MTT).
`CCn1cc(C(=O)C(=O)NCCc2c[nH]c3ccccc23)c2ccccc21` has an IC50 of greater than 100000 nM (C4-2; cell growth or viability, MTT).
The IC50 of `Cc1c2cnccc2c(C)c2c1c1ccccc1n2CCCCCCNCc1ccccc1` is reported as 720 nM (MDA-MB-468; cell growth or viability, MTT).
The IC50 of `O=C(NCCc1c[nH]c2ccccc12)C(=O)c1cn(Cc2ccc(Cl)cc2)c2ccc(F)cc12` is reported as greater than 100000 nM (C4-2; cell growth or viability, MTT).
The IC50 of `COc1cccc2c1C(=O)c1c(O)c3c(c(O)c1C2=O)C[C@@](O)(C(=O)CO)C[C@@H]3O[C@H]1C[C@H](N)[C@H](O)[C@H](C)O1` is reported as 500 nM (C6; cell growth or viability, SRB; 72 h).
The IC50 of `COc1ccc2c(c1)c(C(=O)C(=O)NCCc1c[nH]c3ccccc13)cn2Cc1ccc(Cl)cc1` is reported as greater than 100000 nM (C4-2; cell growth or viability, MTT).
For `COc1cc(O)c2c(=O)c(OC)c(-c3ccc(O)cc3)oc2c1`, the IC50 was 80400 nM (RBL-2H3; degranulation, inhibitor).
`c1ccc([C@@H]2C[C@H]2NC2CCNCC2)cc1` gave an EC50 of 0.48 nM (MV4-11; cell growth or viability, resazurin; 96 h).
For `O=C(O)C(Cl)Cl`, the IC50 was greater than 50000 nM (BCPAP; cell growth or viability, MTT; 72 h).
For `CC(C)[C@@H]1NC(=O)[C@H](C)OC(=O)[C@@H](C(C)C)NC(=O)[C@@H](C(C)C)OC(=O)[C@H](C(C)C)NC(=O)[C@H](C)OC(=O)[C@@H](C(C)C)NC(=O)[C@@H](C(C)C)OC(=O)[C@H](C(C)C)NC(=O)[C@H](C)OC(=O)[C@@H](C(C)C)NC(=O)[C@@H](C(C)C)OC1=O`, the IC50 was 24 nM (C6; cell growth or viability, SRB).
